According to publication PMC8266733 (Acta physiologica (Oxford, England), 2021):
Entries after “also recorded” stand apart in the source; their conditions may differ.

Columns and labels:
[1] = system: Hela-Parkin or Hela-Parkin/USP30 cells
USP30 [2] = target: T1, USP30 (Homo sapiens, UniProt Q70CQ3); assay: TOM20 ubiquitination and turnover; assay type: cell-based
T1 sequence (Q70CQ3 1-517): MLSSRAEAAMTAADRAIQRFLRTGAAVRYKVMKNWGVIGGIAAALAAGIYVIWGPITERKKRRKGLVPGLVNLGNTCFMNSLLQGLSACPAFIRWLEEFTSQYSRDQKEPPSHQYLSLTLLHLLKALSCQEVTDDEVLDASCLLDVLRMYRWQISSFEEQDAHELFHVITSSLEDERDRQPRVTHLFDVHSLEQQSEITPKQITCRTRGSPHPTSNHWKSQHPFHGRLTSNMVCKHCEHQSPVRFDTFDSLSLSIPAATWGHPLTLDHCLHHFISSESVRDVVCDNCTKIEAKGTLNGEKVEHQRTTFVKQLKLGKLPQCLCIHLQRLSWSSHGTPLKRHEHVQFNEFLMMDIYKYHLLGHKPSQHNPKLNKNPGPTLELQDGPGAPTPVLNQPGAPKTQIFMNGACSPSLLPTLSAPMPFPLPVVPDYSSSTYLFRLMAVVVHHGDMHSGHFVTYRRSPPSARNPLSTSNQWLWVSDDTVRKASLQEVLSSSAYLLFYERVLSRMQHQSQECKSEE
In short: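 HeLa-Parkin cells, with or without lentivirally expressed Myc-USP30, were pretreated with test compound at several concentrations. They were then exposed to 5 μM oligomycin plus 5 μM antimycin A for up to 18 h, with 10 μM QVD during 18 h exposures. RIPA lysates (pH 8.0, on ice) were immunoblotted for ubiquitinated TOM20, TOM20, TOM40 and TIM23 with infrared detection. Three independent experiments.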

[3] = system: HeLa-Parkin cells expressing USP30; assay: FACS analysis of A/O-induced mitophagy using mt-Keima fluorescence; assay type: cell-based
In short: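 HeLa-Parkin and HeLa-Parkin cells with lentivirally expressed Myc-USP30, stably expressing mt-Keima, grown in DMEM/10% FBS. Pretreated with DMSO or test compound at 3 μg/ml, then exposed to 1 μM oligomycin plus 1 μM antimycin A for 1.5 h (legend: 2 h). Cells were trypsinized, PBS-washed and resuspended in PBS. Flow cytometry scored cells with lysosomal (pH 4) mt-Keima.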

[4] = system: Hela cells, Hela cells expressing YFP-Parkin and PINK1 KO Hela cells expressing YFP-Parkin; assay type: cell-based
In short: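 Parental HeLa, HeLa stably expressing YFP-Parkin, and PINK1 KO HeLa expressing YFP-Parkin were pretreated with test compound at 1 or 3 μg/ml. They were then given 5 μM oligomycin plus 5 μM antimycin A; the 18 h exposure included 10 μM QVD. Cells were lysed on ice in RIPA buffer (pH 8.0, protease inhibitors) and blotted for TOM20 ubiquitination, TOM20 and NDP52. Infrared secondaries were imaged; three independent experiments.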

[5] = system: Hela-Parkin and Hela-Parkin cells expressing USP30; assay: Seahorse assay of oxygen consumption; assay type: cell-based; conditions: 24 h of ST-539 treatment at high dose
WT and Mfn2−/− MEF cells = assay: Mitochondrial morphology by confocal microscopy; assay type: cell-based, mouse; conditions: 3 or 10 μg/ml ST-539, 24 h
[6] = Plasma pharmacokinetics after i.p. injection, LC-MS/MS; assay type: in vivo; conditions: 25 mg/kg i.p., mice
In short: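 Adult male mice were dosed once at 25 mg/kg i.p. with test compound in 1% DMSO/sesame oil. Serial blood was taken at 0.083, 0.25, 0.5, 1, 2, 4 and 8 h, with terminal cardiac puncture at 24 h, into K2EDTA tubes kept on ice. Plasma was frozen at −70 °C and assayed by LC-MS/MS (n=3 per time point). Parameters were derived from the concentration-time curve.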

[7] = Tissue concentrations 24 hours post-dose, LC/MS/MS; assay type: in vivo; conditions: 25 mg/kg i.p., Male C57BL/6 Mice
In short: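 Mice were given a single 25 mg/kg i.p. dose of test compound in 1% DMSO/sesame oil and euthanized at 24 h. Transcardial perfusion preceded brain collection; heart was also harvested. Tissues were rinsed in cold distilled water, blotted dry, weighed and stored on dry ice. Concentrations (ng/g) were measured by LC/MS/MS.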

mt-Keima mice [8] = assay: In vivo mitophagy in mt-Keima mice
In short: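 mt-Keima mice of both sexes received test compound in 1% DMSO/sesame oil at 25 mg/kg/day i.p. for five doses; controls got vehicle (n=4 control, n=5 treated). In heart and liver sections, mt-Keima was excited sequentially at 458 and 561 nm with 570–695 nm emission. Four images per tissue were averaged and normalized to the control mean (set to one). Heart and liver LC3 I/II were immunoblotted against actin.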

mt-Keima mice [9] = conditions: mouse, in vivo
USP30 [10] = target: T1, USP30; conditions: this compound and similar structures; cited from earlier work

With N#CC(C#N)=NNc1ccc(OC(F)(F)F)cc1 [FCCP, Carbonyl cyanide-p-trifluoromethoxyphenylhydrazone] the “TMRM staining (mitochondrial membrane potential)” value [1] was “significant loss of staining”.

For CC(C)(C)NS(=O)(=O)c1cccc2c(NC(=O)C(Cc3ccccc3)NC(=O)c3ccccc3)cccc12 (stereo not shown) [ST-539], the “TIM23 and TOM40 degradation” value (USP30 [2]; 18h A/O treatment, Hela-Parkin cells overexpressing USP30) was “restored TIM23 and TOM40 degradation”, the “TOM20 ubiquitination versus ST-539 dosage” value (USP30 [2]; A/O treatment, ST-539 at indicated concentrations) was “close correlation” and the “loss of TOM20 protein level” value (USP30 [2]; ST-539 at 10 μg/ml, A/O treatment, in the presence of USP30) was ~ 90%. For the same molecule, the “A/O induced mitophagy (lysosomal positive mt-Keima)” value ([3]; ST-539 3μg/ml prior to A/O, HeLa-Parkin cells expressing USP30) was “restored A/O induced mitophagy”, the “mitophagy in the absence of mitochondrial stress” value ([3]; cellular studies, no mitochondrial stress) was “minimal change” and the “A/O induced TOM20 ubiquitination and decline in TOM20 level” value ([4]; cells expressing ectopic Parkin and endogenous PINK1, ST-539 1 or 3μg/ml) was “further potentiated”. The “TOM20 ubiquitination independent of PINK1/Parkin” value ([4]; long term treatment (18 h), 3μg/ml ST-539, WT Hela or PINK1 KO cells) was “did not promote TOM20 ubiquitination”, the “basal and maximal respiration” value [5] was “slight increase” and the elongation of mitochondria (WT and Mfn2−/− MEF cells; Mfn2−/− MEF cells) was “did not induce the elongation of mitochondria significantly”. For the same molecule, the mitochondrial morphology (WT and Mfn2−/− MEF cells; wild type MEFs) was “failed to change the mitochondrial morphology”, the AUC0-inf [6] was 4240 ng·h/mL and the AUC0-last [6] was 4162 ng·h/mL. The Cmax [6] was 1427 ng/mL, the MRT0-inf [6] was 4.27 h and the MRT0-last [6] was 3.86 h. For the same molecule, the Tlast [6] was 24.0 h, the Tmax [6] was 1.33 h and the “area under the plasma drug concentration-time curve (AUC)” value [6] was ~ 4.2 μg•h/ml. For the same molecule, the “maximum plasma concentration (Cmax)” value [6] was “about 1.4 μg/ml”, the “Tissue concentration, Brain, Mean” value [7] was 17.4 ng/g and the “Tissue concentration, Heart, Mean” value [7] was 37.0 ng/g. For the same molecule, the “LC3-II/LC3-I ratio (LC3 I/II immunoblotting)” value (mt-Keima mice [8]; 25mg/kg/day for 5 days, heart versus control hearts) was “increase; also recorded: increased levels of LC3-II”, the “cardiac mitophagy (mt-Keima red signal in the heart tissue)” value (mt-Keima mice [8]; 25mg/kg/day i.p. for 5 days, heart) was “marked induction of the red signal” and the “mitophagic flux in the hippocampus of the brain” value (mt-Keima mice [8]; 25mg/kg/day i.p. for 5 days, hippocampus (data not shown)) was “remains unchanged”. The “mitophagic flux in the liver” value (mt-Keima mice [8]; 25mg/kg/day i.p. for 5 days, liver) was “remains unchanged”, the “safety of the current dosage in mice” value (mt-Keima mice [9]) was “appears to be safe” and the “inhibition of USP30 enzyme function in vitro” value (USP30 [10]) was “selectively inhibit USP30 enzyme function”.
